Legend:
[1] = Aqueous solubility of the compound; format: physicochemical; conditions: buffer
Adenosine receptor A1 = molecular target: T1, Adenosine receptor A1 (Homo sapiens, UniProt P30542); experiment: Displacement of [3H]N6-R-phenylisopropyladenosine from human adenosine A1 receptor expressed in CHO cell membranes
T1 sequence (P30542 whole entry): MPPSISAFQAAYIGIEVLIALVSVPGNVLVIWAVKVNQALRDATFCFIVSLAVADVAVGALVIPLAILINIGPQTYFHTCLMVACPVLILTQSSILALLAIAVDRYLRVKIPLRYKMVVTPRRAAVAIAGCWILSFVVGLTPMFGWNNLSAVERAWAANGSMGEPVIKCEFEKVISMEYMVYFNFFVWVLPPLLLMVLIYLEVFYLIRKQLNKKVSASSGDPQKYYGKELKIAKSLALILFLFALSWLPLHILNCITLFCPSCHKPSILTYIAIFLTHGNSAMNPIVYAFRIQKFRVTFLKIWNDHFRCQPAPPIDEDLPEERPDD
Method in brief: (§1)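 Radioligand binding at the human receptor subtypes. Nonspecific binding was defined with adenosine 5′-N-ethyluronamide (10 μM). Ki values came from displacement curves, mean ± SEM, n = 3 unless noted. Single-point data were expressed as % inhibition of binding at 10 μM.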

[2] = molecular target: Adenosine receptor A2a (Homo sapiens) (UniProt P29274); experiment: Displacement of [3H]2-[p-(2-carboxyethyl)phenyl-ethylamino]-5'-Nethylcarboxamidoadenosine from human adenosine A2A receptor expressed in HEK293 cell membranes at 10 uM; method in brief: as §1
Adenosine receptor A3 [3] = molecular target: T2, Adenosine receptor A3 (Homo sapiens, UniProt P0DMS8); experiment: Displacement of [125I]N6-(4-amino-3-iodobenzyl)adenosine-5'-N-methyluronamide from human adenosine A3 receptor expressed in CHO cell membranes
T2 sequence (P0DMS8 whole entry): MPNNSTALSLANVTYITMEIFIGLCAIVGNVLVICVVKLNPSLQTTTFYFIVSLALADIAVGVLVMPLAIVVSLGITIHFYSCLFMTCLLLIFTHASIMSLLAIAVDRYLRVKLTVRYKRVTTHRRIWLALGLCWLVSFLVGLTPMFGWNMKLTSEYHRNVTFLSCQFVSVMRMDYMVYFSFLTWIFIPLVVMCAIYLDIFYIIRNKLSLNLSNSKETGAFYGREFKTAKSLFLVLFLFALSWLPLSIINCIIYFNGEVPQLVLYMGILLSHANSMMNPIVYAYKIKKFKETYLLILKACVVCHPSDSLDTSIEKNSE

[4] = molecular target: T3, Adenosine receptor A1 (Homo sapiens) (UniProt P30542); experiment: Displacement of [3H]N6-R-phenylisopropyladenosine from human adenosine A1 receptor expressed in CHO cell membranes at 10 uM; method in brief: as §1
T3 sequence (whole entry): T1 sequence (P30542 whole entry)

Adenosine receptor A3 [5] = molecular target: T4, Adenosine receptor A3 (Canis lupus familiaris, UniProt Q28309); experiment: Binding affinity to canine adenosine A3 receptor expressed in HEK293 cell membranes
T4 sequence (Q28309 whole entry): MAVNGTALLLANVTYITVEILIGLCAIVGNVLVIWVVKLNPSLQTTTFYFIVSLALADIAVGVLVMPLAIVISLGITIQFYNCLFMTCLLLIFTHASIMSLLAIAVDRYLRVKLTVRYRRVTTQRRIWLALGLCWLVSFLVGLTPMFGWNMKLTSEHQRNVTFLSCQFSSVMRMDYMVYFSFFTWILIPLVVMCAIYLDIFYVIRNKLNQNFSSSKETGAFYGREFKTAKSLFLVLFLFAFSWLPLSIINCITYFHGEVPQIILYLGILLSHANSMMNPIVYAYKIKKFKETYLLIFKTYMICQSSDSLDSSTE
Method in brief: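 Radioligand binding used membranes of HEK293 cells expressing the mouse or the canine A3 receptor. Affinities were given as Ki in nM, mean ± SEM, n = 3.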

Mus musculus [6] = experiment: Analgesic activity in mouse chronic constriction injury model of neuropathic pain assessed as protection of ipsilateral hind paw mechanoallodynia of sciatic nerve at 0.3 to 30 umol/kg administered through oral gavage at point of peak pain on day 7 measured at 3 hrs; format: functional
Method in brief: (§2)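 Mice had sciatic nerve chronic constriction injury. Compound was given by oral gavage on day 7, at peak pain. Mechanoallodynia was scored on the ipsilateral and contralateral hind paws at the 1 h and 3 h time points, as % protection. n = 4 per group, some n = 3.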

Mus musculus [7] = experiment: Effect on contralateral side hind paw in mouse chronic constriction injury model of neuropathic pain at 0.3 to 30 umol/kg administered through oral gavage at point of peak pain on day 7; format: ADME, organism-based; conditions: in vivo; method in brief: as §2
Mus musculus [8] = experiment: Analgesic activity in mouse chronic constriction injury model of neuropathic pain assessed as protection of ipsilateral hind paw mechanoallodynia of sciatic nerve at 0.3 to 30 umol/kg administered through oral gavage at point of peak pain on day 7 relative to control measured at 1 hr; format: functional; method in brief: as §2
Mus musculus [9] = experiment: Analgesic activity in mouse chronic constriction injury model of neuropathic pain assessed as protection of ipsilateral hind paw mechanoallodynia of sciatic nerve at 0.3 to 30 umol/kg administered through oral gavage at point of peak pain on day 7; format: functional; conditions: 168 h; method in brief: as §2
Mus musculus [10] = experiment: Analgesic activity in mouse chronic constriction injury model of neuropathic pain assessed as time of peak protection at 0.3 to 30 umol/kg administered through oral gavage at point of peak pain on day 7; format: functional; method in brief: as §2
Adenosine receptor A3 [11] = molecular target: T2, Adenosine receptor A3; experiment: Agonist activity at human adenosine A3 receptor expressed in CHO cells assessed as inhibition of cAMP production; format: functional, cell-based
Method in brief: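 Read-out was inhibition of cyclic AMP production in membranes prepared from CHO cells expressing the human A3 receptor. The value is an EC50 with full agonism assessed.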

Adenosine receptor A3 [12] = molecular target: T5, Adenosine receptor A3 (Mus musculus, UniProt Q61618); experiment: Binding affinity to mouse adenosine A3 receptor expressed in HEK293 cell membranes
T5 sequence (Q61618 whole entry): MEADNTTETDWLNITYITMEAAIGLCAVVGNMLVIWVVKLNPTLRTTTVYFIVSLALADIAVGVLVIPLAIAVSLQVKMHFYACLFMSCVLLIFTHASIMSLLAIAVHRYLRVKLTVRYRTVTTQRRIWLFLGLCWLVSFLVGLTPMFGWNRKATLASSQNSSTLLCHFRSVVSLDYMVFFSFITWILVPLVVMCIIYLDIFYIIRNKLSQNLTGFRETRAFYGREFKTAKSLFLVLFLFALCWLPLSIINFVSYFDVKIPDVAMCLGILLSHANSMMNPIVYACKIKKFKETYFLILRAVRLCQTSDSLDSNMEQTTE
Method in brief: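 Radioligand binding used membranes of HEK293 cells expressing the mouse or the canine A3 receptor.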

[13] = molecular target: 5-hydroxytryptamine receptor 2B (Homo sapiens, UniProt P41595); experiment: Binding affinity to 5HT2B receptor (unknown origin)
[14] = molecular target: T6, Adenosine receptor A2b (Homo sapiens) (UniProt P29275); experiment: Displacement of [3H]MRS1754 from human adenosine A2B receptor expressed in HEK293 cell membranes at 10 uM
T6 sequence (whole entry): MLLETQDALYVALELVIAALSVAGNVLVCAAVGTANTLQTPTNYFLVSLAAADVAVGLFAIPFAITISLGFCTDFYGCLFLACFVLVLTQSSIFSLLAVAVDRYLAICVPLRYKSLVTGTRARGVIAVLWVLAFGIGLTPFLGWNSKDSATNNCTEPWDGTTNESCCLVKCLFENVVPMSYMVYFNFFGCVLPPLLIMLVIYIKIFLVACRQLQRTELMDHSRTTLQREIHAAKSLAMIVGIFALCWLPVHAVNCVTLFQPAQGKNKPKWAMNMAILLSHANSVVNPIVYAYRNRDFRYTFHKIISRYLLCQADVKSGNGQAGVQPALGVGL

Mus musculus [15] = experiment: Analgesic activity in mouse chronic constriction injury model of neuropathic pain assessed as time duration protection hind paw mechanoallodynia of sciatic nerve at 3 umol/kg administered through oral gavage at point of peak pain on day 7; format: functional
Method in brief: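 In CCI mice, 3 μmol/kg was given p.o. on day 7. The time course of protection against hind paw mechanoallodynia was followed, n = 4. Data were mean ± SEM, analysed by two-tailed two-way ANOVA with Bonferroni comparisons versus day 0.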

Mus musculus [16] = experiment: Analgesic activity in intraperitoneally dosed mouse chronic constriction injury model of neuropathic pain assessed as time of peak protection; format: functional
Mus musculus [17] = experiment: Analgesic activity in intraperitoneally dosed mouse chronic constriction injury model of neuropathic pain; format: functional; conditions: ip

Chain of Adenosine receptor A2a (Homo sapiens) (P29274 whole entry): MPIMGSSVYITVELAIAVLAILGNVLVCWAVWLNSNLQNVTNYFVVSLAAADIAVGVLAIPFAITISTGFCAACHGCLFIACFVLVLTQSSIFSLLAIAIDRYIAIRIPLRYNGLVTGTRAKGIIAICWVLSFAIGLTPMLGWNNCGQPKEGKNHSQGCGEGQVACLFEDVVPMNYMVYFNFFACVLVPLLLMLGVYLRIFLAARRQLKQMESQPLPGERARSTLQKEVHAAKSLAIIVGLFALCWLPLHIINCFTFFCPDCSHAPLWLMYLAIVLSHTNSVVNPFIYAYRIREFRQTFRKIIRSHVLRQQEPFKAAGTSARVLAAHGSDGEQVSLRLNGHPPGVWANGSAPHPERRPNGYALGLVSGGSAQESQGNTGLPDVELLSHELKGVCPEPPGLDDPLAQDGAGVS
Chain of 5-hydroxytryptamine receptor 2B (P41595 whole entry): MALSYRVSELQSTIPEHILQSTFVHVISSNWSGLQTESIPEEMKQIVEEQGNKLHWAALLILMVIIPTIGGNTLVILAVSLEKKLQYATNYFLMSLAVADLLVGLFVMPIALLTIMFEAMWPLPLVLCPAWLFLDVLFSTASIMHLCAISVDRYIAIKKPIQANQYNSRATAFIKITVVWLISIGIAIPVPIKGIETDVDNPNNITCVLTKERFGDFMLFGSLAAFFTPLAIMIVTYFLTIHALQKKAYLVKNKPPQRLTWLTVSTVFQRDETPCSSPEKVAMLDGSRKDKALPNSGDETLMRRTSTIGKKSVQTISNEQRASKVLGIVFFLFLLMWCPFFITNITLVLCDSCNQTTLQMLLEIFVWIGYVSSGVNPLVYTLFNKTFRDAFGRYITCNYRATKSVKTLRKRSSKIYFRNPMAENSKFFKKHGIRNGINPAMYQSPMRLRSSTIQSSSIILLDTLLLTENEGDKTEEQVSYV

Row | Structure (SMILES) | inhibition [2] [%] | Ki (Adenosine receptor A3 [3]) [nM] | inhibition [4] [%] | Activity (Mus musculus [6]) [%] | Activity (Mus musculus [7]) | Emax (Mus musculus [8]) [%] | Time (Mus musculus [10]) [h] | also measured
1 | CNC(=O)[C@@]12C[C@@H]1[C@@H](n1cnc3c(NCC4CCC4)nc(-n4cc(-c5ccc(Cl)s5)nn4)nc31)[C@H](O)[C@@H]2O | 42 | 21 |  |  |  |  |  | solubility [1]: Insoluble; Ki (Adenosine receptor A1): 710 nM
2 | CNC(=O)[C@@]12C[C@@H]1[C@@H](n1cnc3c(NCC4CC4)nc(-n4cc(-c5ccc(Cl)s5)nn4)nc31)[C@H](O)[C@@H]2O | 44 | 9.4 |  |  |  |  |  | Ki (Adenosine receptor A1): 1350 nM
3 | CCCNc1cc(-n2cc(-c3ccc(Cl)s3)nn2)nc2c1ncn2[C@H]1[C@H](O)[C@H](O)[C@]2(C(=O)NC)C[C@H]12 | 4 | 110 | 44 |  |  |  |  | 
4 | CNC(=O)[C@@]12C[C@@H]1[C@@H](n1cnc3c(NC)nc(C#Cc4ccc(Cl)s4)nc31)[C@H](O)[C@@H]2O |  |  |  | 46 | Non-toxic | 93 | 1 | Ki (Adenosine receptor A3 [5]): 8.5 nM; ED50 (Mus musculus [9]): 0.73 µmol/kg
5 | CCCNc1cc(C#Cc2ccc(Cl)s2)nc2c1ncn2[C@H]1[C@H](O)[C@H](O)[C@]2(C(=O)NC)C[C@H]12 | 11 | 38 |  |  |  |  |  | Ki (Adenosine receptor A1): 2440 nM
6 | CCNc1cc(C#Cc2ccc(Cl)s2)nc2c1ncn2[C@H]1[C@H](O)[C@H](O)[C@]2(C(=O)NC)C[C@H]12 | 0 | 1.7 | 10 | 84 | Non-toxic | 93 | 1 | Ki (Adenosine receptor A3 [5]; read-out: Ki): 49 nM; EC50 (Adenosine receptor A3 [11]): 1.5 nM; Ki (Adenosine receptor A3 [12]): 16 nM; Ki ([13]; read-out: Ki): 2500 nM; inhibition [14]: 17%; Time (Mus musculus [15]): 5 h
7 | NCC1(CC(=O)O)CCCCC1 [GABAPENTIN] |  |  |  |  |  |  |  | Time (Mus musculus [16]): 1 h; ED50 (Mus musculus [17]): 140 µmol/kg
8 | CCNc1nc(C#Cc2ccc(Cl)s2)nc2c1ncn2[C@H]1[C@H](O)[C@H](O)[C@]2(C(=O)NC)C[C@H]12 | 12 | 3.8 | 28 | 87 | Non-toxic | 98 | 1 | Ki (Adenosine receptor A3 [5]; read-out: Ki): 1.5 nM; Ki (Adenosine receptor A3 [12]): 27 nM; ED50 (Mus musculus [9]): 0.9 µmol/kg
9 | CNC(=O)[C@@]12C[C@@H]1[C@@H](n1cnc3c(NC4CCC4)nc(C#Cc4ccc(Cl)s4)nc31)[C@H](O)[C@@H]2O | 34 | 4.5 | 39 | 95 | Non-toxic | 97 | 1 | 
10 | CNC(=O)[C@@]12C[C@@H]1[C@@H](n1cnc3c(NC(C)C)nc(C#Cc4ccc(Cl)s4)nc31)[C@H](O)[C@@H]2O | 17 | 2.9 | 26 | 39 | Non-toxic | 88 | 1 | 
11 | CCCCNc1nc(C#Cc2ccc(Cl)s2)nc2c1ncn2[C@H]1[C@H](O)[C@H](O)[C@]2(C(=O)NC)C[C@H]12 | 0 | 2.9 | 6 | 24 | Non-toxic | 68 | 1 | 
12 | CNC(=O)[C@@]12C[C@@H]1[C@@H](n1cnc3c(NCC4CCC4)nc(C#Cc4ccc(Cl)s4)nc31)[C@H](O)[C@@H]2O | 5 | 15 | 34 | 90 | Non-toxic | 98 | 1 | 
13 | CNC(=O)[C@@]12C[C@@H]1[C@@H](n1cnc3c(NC4CC4)nc(C#Cc4ccc(Cl)s4)nc31)[C@H](O)[C@@H]2O | 44 | 1 | 47 | 36 | Non-toxic | 76 | 1 | 
14 | CNC(=O)[C@@]12C[C@@H]1[C@@H](n1cnc3c(NC)cc(C#Cc4ccc(Cl)s4)nc31)[C@H](O)[C@@H]2O | 8 | 3 | 15 | 80 | Non-toxic | 91 | 1 | Ki (Adenosine receptor A3 [5]; read-out: Ki): 75 nM; Ki (Adenosine receptor A3 [12]): 31 nM
15 | CNC(=O)[C@@]12C[C@@H]1[C@@H](n1cnc3c(NCC4CC4)nc(C#Cc4ccc(Cl)s4)nc31)[C@H](O)[C@@H]2O | 3 | 7.9 | 24 | 85 | Non-toxic | 94 | 1 | 
16 | CCCNc1nc(C#Cc2ccc(Cl)s2)nc2c1ncn2[C@H]1[C@H](O)[C@H](O)[C@]2(C(=O)NC)C[C@H]12 | 34 | 1.1 | 22 | 93 | Non-toxic | 95 | 1 | Ki (Adenosine receptor A3 [5]; read-out: Ki): 5.8 nM; Ki (Adenosine receptor A3 [12]): 6.8 nM; Ki [13]: Not Active; inhibition [14]: 34%
17 | CNC(=O)[C@@]12C[C@@H]1[C@@H](n1cnc3c(NC4CC4)cc(C#Cc4ccc(Cl)s4)nc31)[C@H](O)[C@@H]2O | 11 | 10 | 26 |  |  |  |  | 

— ChEMBL document CHEMBL3612017, “Rigidified A3 Adenosine Receptor Agonists: 1-Deazaadenine Modification Maintains High in Vivo Efficacy” (ACS Med Chem Lett, 2015)
